In the library only some 1.3% were active in any assay of this set; here they are far more common.
GSK3 alpha inh – human GSK-3 alpha kinase inhibition. P49840. ADP-Glo luminescence, 60 min. inhibition, % at 10 µM. 320,000 compounds, 0.1% hits. AID 2650;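 active = more than half of replicates show inhibition above 20%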;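 note: GST-tagged GSK-3 alpha with peptide substrate and 25 µM ATP; 0% = DMSO neutral wells and 100% = GW8510 positive control wells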
Target sequence (P49840 whole entry, looked up): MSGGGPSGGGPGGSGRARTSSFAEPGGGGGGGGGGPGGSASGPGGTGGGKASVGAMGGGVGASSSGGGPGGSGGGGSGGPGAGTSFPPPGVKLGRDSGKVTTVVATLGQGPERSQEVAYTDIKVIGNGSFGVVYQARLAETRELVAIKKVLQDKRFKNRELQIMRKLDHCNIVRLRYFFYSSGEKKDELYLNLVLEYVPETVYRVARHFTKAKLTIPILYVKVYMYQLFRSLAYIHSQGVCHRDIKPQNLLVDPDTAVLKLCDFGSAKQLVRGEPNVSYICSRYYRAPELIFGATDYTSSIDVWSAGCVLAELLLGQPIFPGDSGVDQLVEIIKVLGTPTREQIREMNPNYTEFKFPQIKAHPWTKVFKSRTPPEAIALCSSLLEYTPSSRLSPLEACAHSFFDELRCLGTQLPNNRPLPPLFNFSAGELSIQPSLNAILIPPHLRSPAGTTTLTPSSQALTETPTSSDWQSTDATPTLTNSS
Hep lipid drop – hepatic lipid droplet formation modulation; AML12 mouse hepatocytes, oleate lipid droplets, BODIPY imaging; inhibition, % at 6.5 µM; 240,000 compounds, 0.4% hits;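 active = lipid droplet intensity inhibited by at least 50%, with more than 500 cells counted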
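Assay system: AML12 hepatocytes (mouse); Probe or stimulus: oleic acid at 100 µM to induce lipid droplet formation; Dosing: compound at 6.5 µM only; Schedule: compound with oleate, overnight; Detection: fluorescence imaging, 20x objective, two fields per well; Measure: % inhibition of lipid droplet signal.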
STK33 inh – blocks human STK33 kinase activity; purified STK33, MBP phosphorylation, ADP-Glo luminescence; Q9BYT3; 320,000 compounds, 0.073% hits; inhibition, % at 10 µM;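 active = inhibition at or above 25%, using the most active replicate where run in duplicate; inactive = inhibition below 25%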
LANA-H2A inh – blocks KSHV LANA binding to histone H2A/H2B; Q9QR71; cell-free LANA-H2A/H2B peptide, fluorescence polarization; inhibition, % (concentration not given with the values); 320,000 compounds, 0.6% hits; AID 2629; in the data active = inhibition mostly above about 10%, no sharp cut-off; inactive = mostly below about 6.7%
H9c2 TAG inh – reduces triacylglycerol accumulation in H9c2 cells; 230,000 compounds, 0.66% hits; inhibition, % at 12.5 µM; Nile Red lipid (TAG) fluorescence; cells loaded with 200 µM oleic acid;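 active = pattern-corrected inhibition of lipid staining of at least 50% with the nuclear-stain viability signal not falling by more than 50%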;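 note: 0% = DMSO wells and 100% = triacsin C control wells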
GSK3beta inhib – inhibitors of human GSK3beta kinase. 300,000 compounds, 0.038% hits. P49841. GST-GSK3beta kinase, ADP-Glo luminescence, 60 min; stronger effect = lower value. activity score (negative = inhibition), % at 10 µM;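 active = more than half of replicate wells score below -50%, meaning over 50% inhibition versus plate controls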;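 note: 0% = median DMSO wells and -100% = median GW8510 positive control wells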
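test system = GST-tagged human GSK3beta kinase, cell-free | reagent = 25 µM ATP with peptide substrate | dosing = one dose of 10 µM per compound | schedule = 60 min reaction, RT | detection = luminescent ADP-Glo measurement of ADP formed | control set = DMSO neutral wells and GW8510 at 20 µM as positive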
* marks the source's active call; other numbers are inactive results; . = no result shown; + = active, no number; ! = not confirmed by another sample.

SMILES	GSK3 alpha inh	Hep lipid drop	STK33 inh	LANA-H2A inh	H9c2 TAG inh	GSK3beta inhib
COc1cc2nc(CN3CC=C(c4ccccc4)CC3)[nH]c(=O)c2cc1OC	17	.	6	4	73*	0
O=C(c1ccc2c(=O)n(Cc3ccc4c(c3)OCO4)c(=S)[nH]c2c1)N1CCC2(CC1)OCCO2	0	.	-1	57*	.	-5
CC[n+]1c(/C=C/N(C)c2ccccc2)sc2ccc(Cl)cc21	10	.	0	0	.	-53*
O=[N+]([O-])c1c(Cl)c(Cl)c(Cl)c(Cl)c1Cl	.	.	.	.	-11	.
COc1cc(C(c2c(C)[nH]n(-c3ccccc3)c2=O)c2c(C)[nH]n(-c3ccccc3)c2=O)cc(OC)c1OC	6	-3	3	3	.	1
Cc1cccc(CC(c2cccc(C)c2)N(C)C)c1 (stereo not drawn)	.	.	.	.	-9	.
CCC(=Nc1ccc2c(c1)CCC2)c1c(O)n(C2CCCCC2)c(=O)[nH]c1=O	4	.	1	-3	.	3
C=CC1CN2CCC1CC2[C@@H](OC(=O)c1ccc(OC)cc1)c1ccnc2ccccc12 (stereo partly drawn)	-2	20	1	32*	.	0
O[C@@H]1CCCC[C@H]1N1CCC(c2ccccc2)CC1	0	-2	-2	-4	17	2
N#Cc1ccc(Cn2cc(C=O)c3ccccc32)cc1	0	-3	-1	2	.	0
O=C(c1cccc2ccccc12)C1CCCN(C2CCC2)C1 (stereo not drawn)	-1	-22	0	-4	9	1
COC(=O)C1=C(c2ccccc2OCc2ccccc2)C[C@@H]2CC[C@H]1N2C(=O)NCc1cccc(F)c1	-3	.	-2	1	33	.
CC(=O)Nc1cc(C(=O)N2CCC3(CC2)OCCO3)ccc1Sc1ccc(C)cc1	.	.	-2	0	.	0
COc1ccccc1CNC(=O)CCC(=O)N1C[C@H]2C[C@@H](C1)c1cccc(=O)n1C2	0	-8	2	2	.	0
CC(C)CC(C)N (stereo not drawn)	-1	.	-1	45*	.	.
CC(C)[C@@]1(NC(=O)[C@@H]2C[C@@H]3c4cccc5[nH]cc(c45)C[C@H]3N(C)C2)O[C@@]2(O)[C@@H]3CCCN3C(=O)[C@H](Cc3ccccc3)N2C1=O	2	-25	-1	16*	28	-1
CC(=O)Nc1cc(C(=O)N2CCC3(CC2)OCCO3)ccc1Sc1ccc(F)cc1	-2	14	-2	29*	-3	4
Cc1cccc(N=C2c3cc([N+](=O)[O-])ccc3-c3c2cc([N+](=O)[O-])cc3[N+](=O)[O-])c1	.	.	.	.	62*	.
COc1ccc(-n2c(O)c(C(C)=NCCCn3ccnc3)c(=O)[nH]c2=O)cc1	54*	.	0	5	.	1
COc1ccccc1N1C(=O)NC(=O)C(CCc2ccncc2)(CCc2ccncc2)C1=O	0	-11	-1	-1	.	-3
COC(=O)[C@@]1(Cc2ccc(F)cc2)[C@H]2c3cc(C(=O)N(C)C)[nH]c3C[C@H]2CN1C(=O)c1ccccc1	-2	-4	0	-3	-12	.
Cn1cc(C=C(C#N)C#N)c2ccccc21	1	9	-2	+	3	0
O=C(c1ccccc1)C1CCCN(Cc2nc(-c3cnccn3)no2)C1 (stereo not drawn)	0	2	0	3	19	2
Cc1cc2c(s1)NC(=O)CN=C2c1cccs1	54*	-24	4	-1	.	-23
CC(C)CC(=O)NC(Oc1ccc(Cl)cc1)C(Cl)(Cl)Cl (stereo not drawn)	-1	.	-3	3	-12	3
SMILES	GSK3 alpha inh	Hep lipid drop	STK33 inh	LANA-H2A inh	H9c2 TAG inh	GSK3beta inhib
COc1ccc2nc(NC(=O)CCc3nc(C4=CCN(C)CC4)no3)sc2c1	53*	20	3	4	21	-1
CC(=O)O[C@@H]1[C@H]2CC[C@@H]3[C@]1(C[C@@H](OC(C)=O)[C@@]1(O)C([C@@H]4O[C@@H]4C1(C)C)[C@]3(C)O)C[C@@]2(C)O (stereo partly drawn)	-2	-4	0	5	-19	0
O=P(Nc1ccccc1)(Nc1ccccc1)Oc1ccc(Cl)cc1	1	-16	0	-2	.	1
Cc1ccc2c(c1)C(c1ccccc1)=NCC(=O)N2	27	0	0	0	-1	-2
CC(=O)OC(C)(C)/C=C/C(=O)[C@](C)(O)[C@H]1[C@H](O)C[C@@]2(C)[C@@H]3CC=C4[C@H](C[C@H](O)C(=O)C4(C)C)[C@]3(C)C(=O)C[C@]12C	.	137*	.	.	.	.
C[C@]12CCC(=O)C=C1CC[C@@H]1[C@@H]2CC[C@]2(C)C(=O)CC[C@@H]12	1	-5	0	16*!	-20	0
COC(=O)C1=C(c2ccc3ccccc3c2)C[C@@H]2CC[C@H]1N2C(=O)NCCCOC(C)C	-2	.	1	5	0	.
CC(C)C[C@H]1C(=O)N2CCCC2[C@]2(O)O[C@](NC(=O)[C@@H]3C=C4c5cccc6[nH]cc(c56)CC4N(C)C3)(C(C)C)C(=O)N12 (stereo partly drawn)	3	-7	5	21*!	2	2
COc1ccccc1Cn1c(SCC(=O)C(C)(C)C)nc2cc(C(=O)N3CCC4(CC3)OCCO4)ccc2c1=O	-6	-4	0	12*	.	3
C1CCC(NC2CCCCC2)CC1	0	.	-1	141*	.	.
O=C1CN=C(c2cccs2)c2c(sc3c2CCCC3)N1	82*	.	-2	6	-5	-59*
C[C@@H]1C[C@H]2OC(=O)C3(CO3)[C@H]2[C@H](O)[C@]2(C)C(=O)C3OC3[C@@H]12 (stereo partly drawn)	-4	-6	-2	9	.	2
CC[C@@H](O)C[C@H]1CCC[C@@]2(C[C@@H]3OC(=O)/C=C/[C@@](C)(O)[C@@H](O)[C@H](C)[C@@H](O)[C@H](OC4CCC(N(C)C)C(C)O4)[C@@H](O)[C@](C)(O)CCCCC/C=C/[C@@H]4CC(C)(C)O[C@@]4(O)C[C@H](O2)[C@H]3C)O1 (stereo partly drawn)	.	.	.	.	58*	.
O=C(NCC1=C(c2cccc3ccccc23)C[C@@H]2CC[C@H]1N2Cc1ccco1)c1ccncc1	.	.	.	.	23	.
Cc1nn(C)cc1/C=C1/CC2C3CC=C4CC(O)CCC4(C)C3CCC2(C)C1=O (stereo not drawn)	0	.	-1	4	9	3
C[C@H]1CCCC(=O)CCC/C=C/c2cc(O)cc(O)c2C(=O)O1	52*	-23	28*	-5	3	-44
CC(=O)N1N=C(c2cccnc2)OC1c1ccccc1Cl (stereo not drawn)	0	15	0	-1	3	1
CC1=NCCc2c1[nH]c1cc(O)ccc21	3	.	2	142*	-39	.

Screening results: PubChem BioAssay, several laboratories
